In general, IC50 refers to the concentration that inhibits the measured activity by half. One may read the inhibition as the share of the control response that was lost under treatment. A low value points to a weak effect.

Data on 25 compounds can be found in ChEMBL document CHEMBL4392838, “Binding pocket-based design, synthesis and biological evaluation of novel selective BRD4-BD1 inhibitors” (Bioorg Med Chem, 2019).

For one experiment, the system named is HepG2. As to the kind of experiment: Antiproliferative activity against human HepG2 cells assessed as reduction in cell growth measured after 48 hrs by MTT assay. The conditions noted are these: HepG2, 48 h. Format: functional, cell-based. A digest of the protocol:
(§1)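 Cells grown at 37 °C in 5% CO2. MCF-7, A549 and HT-29 cells were kept in RPMI 1640 with 10% FBS and pen/strep. HepG2, A375, NRK-49F and LX-2 cells were kept in high-glucose DMEM with 10% FBS and pen/strep. HLF-1 cells were kept in DMEM/F-12 (1:1) with 10% FBS. Cells seeded for exponential growth, exposed to a concentration range for 48 h, then MTT added for 4 h at 37 °C. Formazan dissolved in DMSO, absorbance read at 490 nm, IC50 fitted.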

A short description of experiment [1]: Antifibrotic activity against human LX2 cells assessed as reduction in cell growth measured after 48 hrs by MTT assay. It counts as functional, cell-based. To be noted: LX-2, 48 h. A digest of the protocol:
as §1

The next experiment relates to HT-29. The experiment in a line: Antiproliferative activity against human HT-29 cells assessed as reduction in cell growth measured after 48 hrs by MTT assay. It counts as functional, cell-based. The conditions noted are these: HT-29, 48 h. The essentials: as §1
(In general: Tetrazolium dyes change colour on reduction, which living cells bring about.)

The subject of a further experiment is A-375. As to the kind of experiment: Antiproliferative activity against human A375 cells assessed as reduction in cell growth measured after 48 hrs by MTT assay. It counts as functional, cell-based. To be noted: A-375, 48 h. The essentials:
as §1

Experiment [2] addresses T1, Bromodomain-containing protein 4 (Homo sapiens, UniProt O60885). As to the kind of experiment: Inhibition of biotinylated H4 K5,8,12,16Ac peptide binding to GST-tagged BRD4 bromodomain2 (unknown origin) at 100 uM measured after 60 mins by AlphaScreen assay relative to control. A digest of the protocol:
(§2)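 AlphaScreen proximity assay measuring binding of the tetra-acetylated (K5,8,12,16Ac) biotinylated histone H4 peptide to recombinant BRD4 BD1 or BD2. Buffer was 50 mM HEPES with BSA, at 1% DMSO in the 10X compound dilutions. Compound, bromodomain, peptide and histidine-conjugated acceptor beads were incubated 60 min at room temperature. Streptavidin donor beads were then added for 30 min in the dark, and the endpoint Alpha signal read. Inhibition taken at 100 µM, mean of three independent experiments.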

The test system of another experiment is MCF7. The experiment in a line: Antiproliferative activity against human MCF7 cells assessed as reduction in cell growth measured after 48 hrs by MTT assay. Format: functional, cell-based. To be noted: MCF7, 48 h. The essentials:
as §1

In experiment [3] the target is T1, Bromodomain-containing protein 4. The experiment in a line: Inhibition of biotinylated H4 K5,8,12,16Ac peptide binding to GST-tagged BRD4 bromodomain1 (unknown origin) measured after 60 mins by AlphaScreen assay. Background: Alpha assays give light when donor and acceptor beads are brought close together.
Another experiment deals with A549. The experiment in a line: Antiproliferative activity against human A549 cells assessed as reduction in cell growth measured after 48 hrs by MTT assay. To be noted: A549, 48 h. It counts as functional, cell-based. A digest of the protocol: as §1
Experiment [4] is described as follows: Antifibrotic activity against human HLF1 cells assessed as reduction in cell growth measured after 48 hrs by MTT assay. It counts as functional, cell-based. To be noted: HLF1, 48 h. The essentials:
as §1

The test system of a further experiment is NRK-49F. As to the kind of experiment: Antifibrotic activity against rat NRK-49F cells assessed as reduction in cell growth measured after 48 hrs by MTT assay. Format: functional, cell-based. The essentials: as §1
In experiment [5] the target is T1, Bromodomain-containing protein 4. As to the kind of experiment: Inhibition of biotinylated H4 K5,8,12,16Ac peptide binding to GST-tagged BRD4 bromodomain1 (unknown origin) at 100 uM measured after 60 mins by AlphaScreen assay relative to control. A digest of the protocol: as §2

Molecules are shown by their SMILES.

Take `Cc1noc(C)c1Cn1c(=O)nc(-c2ccc(F)cc2)c2c3c(sc21)CC(C(C)(C)C)CC3` (stereo unspecified): the IC50 with HepG2 worked out at 63.7 µM; in experiment [1] it was 17.3 µM; with HT-29 it was 10.7 µM; in the experiment on A-375 it was 14.2 µM; in the experiment with MCF7, 33.3 µM; in experiment [3], 3.6 µM. Moreover, the IC50 worked out at 49.9 µM in the experiment with A549, 14.5 µM in experiment [4] and 23.3 µM in the experiment on NRK-49F. In experiment [2], this compound gave an inhibition of 33.2%.
For `Cc1noc(C)c1Cn1c(=O)nc(-c2ccccc2)c2c3c(sc21)CC(C(C)(C)C)CC3` (stereo unspecified), the IC50 in the experiment on HepG2 is 10.9 µM; in experiment [1], 21.6 µM; in the experiment on HT-29, 20.1 µM; with A-375 it was 8 µM; in the experiment on MCF7 it was > 100 µM; in experiment [3] it was 8.2 µM. Moreover, the IC50 in the experiment on A549 worked out at 29.6 µM; in experiment [4], 21.3 µM; in the experiment with NRK-49F it was 23.1 µM. The compound also yielded an inhibition in experiment [2] of 41.2%.
As to `Cc1noc(C)c1Cn1c(=O)nc(-c2ccccc2Cl)c2c3c(sc21)CC(C(C)(C)C)CC3` (stereo unspecified), the IC50 in the experiment with HepG2 came out at 30 µM; in experiment [1], 11.3 µM; in the experiment on HT-29 it was 19.2 µM; with A-375, 11.1 µM; in the experiment on MCF7, 69.2 µM; in [3] it was 1.6 µM. In addition, the IC50 in the experiment with A549 worked out at 16.6 µM; in experiment [4] it was 12 µM; with NRK-49F, 17.2 µM. In addition, the inhibition in experiment [2] came out at 39.5%.
`CC(C)(C)C1CCc2c(sc3c2c(-c2ccccc2)nc(=O)n3Cc2cnc(Cl)s2)C1` (stereo unspecified): the IC50 was 2.4 µM in the experiment with HepG2; 4.2 µM in [1]; 54.4 µM with HT-29; 14.7 µM in the experiment on A-375; > 100 µM with MCF7; 22.7 µM in [3]. Moreover, the IC50 is 31.9 µM in the experiment on A549, 7.6 µM in [4] and 6 µM with NRK-49F. The compound further displayed an inhibition in experiment [2] of 28.3%.
Consider `COc1ccc(-c2nc(=O)n(Cc3cnc(Cl)s3)c3sc4c(c23)CCC(C(C)(C)C)C4)cc1` (stereo unspecified), for which the IC50 in the experiment on HepG2 is 14.5 µM; in [1], 12.4 µM; in the experiment on HT-29 it was 98 µM; in the experiment on A-375 it was 6.5 µM; in the experiment on MCF7, > 100 µM; in experiment [3] it was 18.5 µM. The values for the IC50 (in the experiment with A549; in experiment [4]; in the experiment with NRK-49F) were 95.1 µM, 14.6 µM and 11.2 µM, respectively. Further, the inhibition in [2] stood at 57.2%.
Turning to `O=c1nc(-c2ccc(Cl)cc2)c2c3c(sc2n1Cc1cnc(Cl)s1)CC(c1ccccc1)CC3` (stereo unspecified), the IC50 in [1] worked out at 98.2 µM. Besides, the values for the inhibition in [2] and in [5] were 14.5% and 44.9%, respectively.
In the same order, the values of `Cc1noc(C)c1Cn1c(=O)nc(-c2ccccc2)c2c3c(sc21)CCC3` are > 300 µM, 19.8% and 23%.
`CC(C)(C)C1CCc2c(sc3c2c(-c2ccccc2)nc(=O)n3Cc2ncccn2)C1` (stereo unspecified): in experiment [1], the IC50 was determined as 152 µM. Further, the inhibition was determined as 66.6% in experiment [2] and 70.4% in experiment [5].
Consider `COC(=O)c1ccc(-c2nc(=O)n(Cc3c(C)noc3C)c3sc4c(c23)CCC(C(C)(C)C)C4)cc1` (stereo unspecified), for which the IC50 worked out at 12.8 µM in the experiment on HepG2; 19.6 µM in experiment [1]; 17.8 µM in the experiment on HT-29; 8.7 µM in the experiment with A-375; 38.6 µM with MCF7; 1.5 µM in experiment [3]. The values for the half-inhibitory concentration (IC50) (with A549; in experiment [4]; in the experiment with NRK-49F) were 19.3 µM, 6.6 µM and 8.1 µM, respectively. This compound also yielded an inhibition in experiment [2] of 49.7%.
With `Cc1noc(C)c1Cn1c(=O)nc(-c2cccc(Cl)c2)c2c3c(sc21)CC(C(C)(C)C)CC3` (stereo unspecified), the IC50 with HepG2 came out at 3.6 µM; in experiment [1], 15.3 µM; with HT-29, 19.7 µM; in the experiment with A-375, 15.9 µM; in the experiment on MCF7, 25.7 µM; in [3], 3.1 µM. In addition, the IC50 came out at 18.9 µM in the experiment with A549, 12.8 µM in [4] and 8.5 µM in the experiment with NRK-49F. Besides, the inhibition in experiment [2] was determined as 52.3%.
Consider `Cc1noc(C)c1COc1nc(-c2ccc(Cl)c(Cl)c2)c2c3c(sc2n1)CC(C(C)(C)C)CC3` (stereo unspecified), for which the IC50 in [1] is > 300 µM. Further, the inhibition in experiment [2] stood at 9.3%; in [5], 32.6%.
For `CC(=O)Cn1c(=O)nc(-c2ccccc2)c2c3c(sc21)CCCC3`, in that order: > 300 µM, 17.2% and 23.7%.
In the same order, the values of `Cc1noc(C)c1Cn1c(=O)nc(-c2ccccc2)c2c3c(sc21)CCCCC3` are 140 µM, 81.2% and 84.4%.
For `Cc1noc(C)c1Cn1c(=O)nc(-c2ccccc2)c2c3c(sc21)CC(C)(C)CC3`, in that order: > 300 µM, 44.9% and 86.6%.
With `CNC(=O)Cn1c(=O)nc(-c2ccccc2)c2c3c(sc21)CCCC3`, in experiment [1], the IC50 is > 300 µM. Besides, the inhibition is 3.1% in [2] and 38.5% in [5].
Regarding `Cc1noc(C)c1Cn1c(=O)nc(-c2ccc(Cl)cc2)c2c3c(sc21)CC(C(C)(C)C)CC3` (stereo unspecified), the IC50 came out at 26.4 µM with HepG2; 10.4 µM in [1]; 33.8 µM with HT-29; 13.6 µM in the experiment with A-375; 78.3 µM in the experiment with MCF7; 2.4 µM in experiment [3]. For the same compound, the values for the half-maximal inhibitory concentration (IC50) (in the experiment on A549; in experiment [4]; with NRK-49F) were 66.5 µM, 18.9 µM and 26.3 µM, respectively. The inhibition in [2] was 23.4%.
Regarding `CC(=O)C(C)n1c(=O)nc(-c2ccccc2)c2c3c(sc21)CCCC3` (stereo unspecified), the IC50 in [1] is > 300 µM. In addition, the inhibition turned out to be 13.6% in experiment [2] and 30% in [5].
In the same order, the values of `COc1ccc(-c2nc(=O)n(Cc3c(C)noc3C)c3sc4c(c23)CCN(C(C)C)C4)cc1` are 101 µM, 66.6% and 82.9%.
Take `Cc1noc(C)c1Cn1c(=O)nc(-c2ccc(Cl)cc2)c2c3c(sc21)CC(c1ccccc1)CC3` (stereo unspecified): the IC50 amounted to 28.8 µM in [1] and 6 µM in [3]. Moreover, in experiment [2], the inhibition came to 15.1%.
With `CCc1c(C)sc2c1c(-c1ccccc1)nc(=O)n2Cc1c(C)noc1C`, the IC50 in experiment [1] is > 300 µM. Also, the inhibition in [2] amounted to 17.8%; in [5] it was 9.5%.
`COC(=O)C1CCc2c(sc3c2c(-c2ccccc2)nc(=O)n3Cc2c(C)noc2C)C1` (stereo unspecified): the IC50 in [1] is > 300 µM. Also, the inhibition in experiment [2] was 9%; in [5], 19%.
On to `Cc1noc(C)c1Cn1c(=O)nc(-c2ccccc2)c2c3c(sc21)CCCC3`, for which the IC50 in experiment [1] came out at 114 µM. Also, the inhibition came out at 26.2% in experiment [2] and 46.4% in [5].
As to `Cn1c(=O)nc(-c2ccccc2)c2c3c(sc21)CCCC3`, the IC50 in [1] was > 300 µM. Also, the inhibition came out at 66.2% in [2] and 42.6% in experiment [5].
As for `COc1ccc(-c2nc(=O)n(Cc3c(C)noc3C)c3sc4c(c23)CCC(C(C)(C)C)C4)cc1` (stereo unspecified), the half-maximal inhibitory concentration (IC50) was 15.1 µM in the experiment with HepG2; 12.9 µM in experiment [1]; 13 µM with HT-29; 14.2 µM with A-375; 10.4 µM in the experiment with MCF7; 11.4 µM in [3]. The IC50 with A549 stood at 18.9 µM; in experiment [4], 14.1 µM; in the experiment on NRK-49F, 22.2 µM. The inhibition in experiment [2] was found to be 42.2%.
As to `CC(C)(C)C1CCc2c(sc3c2c(-c2ccc(Cl)cc2)nc(=O)n3Cc2cnc(Cl)s2)C1` (stereo unspecified), the half-inhibitory concentration (IC50) in [1] is > 300 µM.
